High-throughput results (PubChem BioAssay)
IDH1 R132H inh – IDH1 R132H (human) inhibition. O75874. IDH1 R132H reductase, diaphorase/resazurin fluorescence, 60 min. inhibition, % at 10 µM. 70,000 compounds, 0.18% hits. AID 624101; in the data active means inhibition above about 34%; inconclusive means no clear call, values can overlap the other calls; inactive means below about 11%;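 further: 0% = DMSO and 100% = no enzyme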
Target sequence (O75874 whole entry R132H): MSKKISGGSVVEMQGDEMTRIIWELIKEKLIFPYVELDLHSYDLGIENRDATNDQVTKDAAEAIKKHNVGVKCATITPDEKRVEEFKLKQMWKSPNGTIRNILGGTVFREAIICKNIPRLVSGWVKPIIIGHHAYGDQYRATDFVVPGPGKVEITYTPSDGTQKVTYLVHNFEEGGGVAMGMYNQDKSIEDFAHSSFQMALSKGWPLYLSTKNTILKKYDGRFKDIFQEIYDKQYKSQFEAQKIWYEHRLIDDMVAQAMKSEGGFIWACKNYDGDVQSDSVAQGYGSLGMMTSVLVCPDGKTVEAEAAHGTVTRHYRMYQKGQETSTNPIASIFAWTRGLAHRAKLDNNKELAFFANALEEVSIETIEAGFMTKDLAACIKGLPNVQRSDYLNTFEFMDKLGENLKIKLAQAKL
GASC1 inh – inhibitors of human demethylase GASC-1 KDM4C; inhibition, % at 12.5 µM; 96,000 compounds, 0.15% hits; Q9H3R0; AID 720574; GST-KDM4C 2-372, H3K9me3 peptide, LANCE TR-FRET;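 active means mean replicate inhibition above about 25%, with at least 55% of replicates also reaching it, limit read from the data, passing the limit was not always enough; inconclusive means only one of those two conditions met; inactive means neither condition met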
Target sequence (Q9H3R0 2-372 limits assumed): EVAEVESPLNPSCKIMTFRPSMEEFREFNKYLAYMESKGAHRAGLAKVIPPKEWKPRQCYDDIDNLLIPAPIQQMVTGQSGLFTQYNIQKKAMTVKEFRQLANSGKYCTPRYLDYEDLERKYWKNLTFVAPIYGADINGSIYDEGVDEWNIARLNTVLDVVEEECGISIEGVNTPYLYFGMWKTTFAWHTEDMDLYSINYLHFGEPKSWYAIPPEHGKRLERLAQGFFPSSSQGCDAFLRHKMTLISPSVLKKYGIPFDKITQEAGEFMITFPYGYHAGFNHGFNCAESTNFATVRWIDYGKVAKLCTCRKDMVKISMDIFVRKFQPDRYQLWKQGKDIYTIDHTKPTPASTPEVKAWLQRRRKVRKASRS
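Test system – GST-tagged GASC-1 (JMJD2C) catalytic fragment, aa 2-372 · Medium – HEPES buffer, pH 7.5, plus ascorbate · Reagent – H3K9me3 peptide with Fe(II)/2OG · Compound – one test concentration per compound · Timing – 30 min reaction, 60 min detection, RT · Technique – TR-FRET with Eu antibody and ULight streptavidin, EDTA stop · Read-out basis – inhibition from TR-FRET ratio decrease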
Pf Dd2 growth – blocks growth of Plasmodium falciparum Dd2 parasites; P. falciparum Dd2 growth, SYBR Green, 72 h; hits give low values; activity change, % at 10 µM; 94,000 compounds, 2.3% hits; in the data active means activity change below about -80%; inconclusive means no clear call, values can overlap the other calls
T cruzi growth-1 – T. cruzi proliferation inhibition | T. cruzi beta-gal in NIH3T3, GalScreen luminescence, 90 h | inhibition, % at 8.34 µM | 77,000 compounds, 5.9% hits;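 active means mean inhibition above about 93%, with at least 55% of replicates each passing it, limit read from the data, passing the limit was not always enough; inconclusive means only one of those two conditions holds; inactive means neither condition holds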
T cruzi growth-2 – blocks T. cruzi growth in NIH3T3 host cells | 5,600 compounds, 72% hits | T. cruzi beta-gal in NIH3T3, GalScreen luminescence, 90 h | AID 651739 | shares compounds with T cruzi growth-1 | inhibition, % at 8.35 µM;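 active means mean replicate inhibition above about 95% and at least 55% of replicates individually reaching it, limit read from the data; inconclusive means only one of the two criteria is met; inactive means neither criterion is met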
T cruzi growth-3 – blocks T. cruzi growth in NIH3T3 host cells; shares compounds with T cruzi growth-1; inhibition, % at 2.09 µM; 5,600 compounds, 21% hits; T. cruzi beta-gal in NIH3T3, GalScreen luminescence, 90 h;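 active means mean inhibition above about 95%, with at least 55% of replicates also reaching it, limit read from the data; inconclusive means meets just one of the two conditions; inactive means meets neither condition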;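 further: plate controls were neutral control median for no effect and positive control median for full effect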
3T3 cytotox – kills mouse NIH/3T3 fibroblasts; 5,600 compounds, 14% hits; NIH/3T3 viability, CellTiter-Glo ATP luminescence, 90 h; cytotoxicity (signal decrease), % at 8.35 µM; AID 651742; shares compounds with T cruzi growth-1;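 active means mean signal decrease across replicates above about 35% based on untreated-well scatter, with enough replicates individually passing, limit read from the data; inconclusive means no rule stated though some were filed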;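 further: 0% = median of neutral control wells and 100% = median of positive control wells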
3T3 cytotox 2 – cytotoxicity in mouse NIH/3T3 fibroblasts. shares compounds with T cruzi growth-1. NIH/3T3 viability, CellTiter-Glo ATP luminescence, 90 h. inhibition, % at 24.9 µM. 5,600 compounds, 56% hits;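 active means mean loss of cell viability signal at or above a set limit, and enough replicates individually reaching it; inconclusive means meets only the mean limit or only the replicate share; inactive means meets neither condition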;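 further: 0% = median of neutral control wells and 100% = median of positive control wells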
Starred values were filed as active, the others as inactive; ? = inconclusive; . = no result given. Shown are actives, neighbours in structure and some others; about 5.8% of the full set was active somewhere.

SMILES | IDH1 R132H inh | GASC1 inh | Pf Dd2 growth | T cruzi growth-1 | T cruzi growth-2 | T cruzi growth-3 | 3T3 cytotox | 3T3 cytotox 2
Cc1ccc(S(=O)(=O)N(C)C[C@@H]2OCCCC[C@H](C)Oc3ccc(NS(C)(=O)=O)cc3C(=O)N([C@H](C)CO)C[C@H]2C)cc1 | . | 0.5 | -23.0 | 33.2 | . | . | . | .
Cc1ccc(S(=O)(=O)N[C@H]2CC[C@H](CC(=O)NCc3ccncn3)O[C@@H]2CO)cc1 | -0.2 | 0.5 | 8.0 | -35.9 | . | . | . | .
C[C@@H]1CCCCO[C@@H](CN(C)C)[C@H](C)CN([C@H](C)CO)C(=O)c2cc(NC(=O)CCCCCC(=O)Nc3ccccc3N)ccc2O1 | . | 0.1 | 43.4 | 73.4 | . | . | . | .
O=C(c1ccc(F)cc1)N1CCCCN2[C@H](CO)[C@H](c3ccc(/C=C/c4ccccc4)cc3)[C@@H]2C1 | . | -1.5 | -17.5 | 110.9* | 106.8* | ? | 23.3 | 105.2*
COc1ccc(S(=O)(=O)Nc2ccc3c(c2)C(=O)N([C@@H](C)CO)C[C@@H](C)[C@@H](CN(C)C(=O)c2ccncc2)OCCCC[C@@H](C)O3)cc1 | 1.9 | 0.1 | -13.2 | 24.3 | . | . | . | .
CC(C)NC(=O)N1CCCCN2[C@H](C1)[C@@H](c1ccc(C#Cc3ccccc3)cc1)[C@@H]2CO | . | -1.4 | 4.1 | 76.3 | . | . | . | .
O=C(C[C@@H]1C[C@H]2c3cc(NC(=O)NC4CCCC4)ccc3O[C@H]2[C@H](CO)O1)NCc1ccccc1 | -0.6 | -1.1 | -20.3 | 102.0* | 11.1 | -29.2 | -8.1 | 21.7
COc1ccc(C#Cc2ccc3c(c2)O[C@H](CN(C)C(=O)NC2CCCCC2)[C@H](C)CN([C@H](C)CO)S3(=O)=O)cc1 | -1.6 | -3.0 | -61.0 | ? | ? | 113.1* | -9.3 | 7.9
C[C@@H]1CN([C@@H](C)CO)C(=O)Cc2cc(NS(=O)(=O)c3cccs3)ccc2O[C@@H]1CN(C)Cc1ccncc1 | . | -0.9 | 4.9 | 23.1 | . | . | . | .
O=C(Cc1ccccc1)N1CC(=O)N2[C@H](CO)[C@@H](c3ccc(-c4cccc(F)c4)cc3)[C@H]2C1 | . | -0.6 | -0.8 | . | . | . | . | .
C[C@@H]1CN([C@H](C)CO)S(=O)(=O)c2ccc(C#CCN(C)C)cc2O[C@H]1CN(C)CC1CCCC1 | -0.4 | 1.7 | -76.7 | 103.8* | 106.8* | 69.3 | 10.5 | 104.4*
CO[C@@H]1CN(C)C(=O)c2cc(NC(C)=O)ccc2OC[C@@H](C)N(Cc2ccccc2F)C[C@H]1C | 0.0 | 1.6 | -10.9 | 26.5 | . | . | . | .
C[C@@H]1CCCCO[C@H](CN(C)S(=O)(=O)c2ccc(Cl)cc2)[C@H](C)CN([C@H](C)CO)C(=O)c2cc(NS(=O)(=O)c3cccs3)ccc2O1 | . | -2.2 | . | 112.3* | 105.6* | 96.3* | 4.0 | -28.7
COc1ccccc1CNCc1cccc(OC)c1OC | -0.3 | . | . | . | . | . | . | .
O=C(N[C@@H]1CC[C@@H](CCn2cc(C3(O)CCCC3)nn2)O[C@@H]1CO)c1ccccc1F | 0.3 | -0.4 | 1.0 | -61.9 | . | . | . | .
CCCC(=O)Nc1ccc2c(c1)C(=O)N(C)C[C@H](OC)[C@H](C)CN(C(=O)CN(C)C)[C@H](C)CO2 | 0.1 | 0.2 | -7.9 | -32.5 | . | . | . | .
C[C@H]1CCCCO[C@H](CN(C)C(=O)Nc2ccc(C(F)(F)F)cc2)[C@@H](C)CN([C@@H](C)CO)C(=O)c2cc(N(C)C)ccc2O1 | . | -0.2 | -8.1 | 99.2* | 100.1* | 47.9 | -28.4 | -5.5
CO[C@H]1CN(C)C(=O)c2ccc(NC(=O)c3ccccc3)cc2OC[C@@H](C)N(C(=O)CN(C)C)C[C@H]1C | -0.2 | 1.4 | 15.4 | -2.4 | . | . | . | .
O=C(NCCc1ccccc1)[C@H]1[C@H](CO)[C@H]2Cn3c(cccc3=O)[C@@H]1N2Cc1ccccn1 | . | -1.2 | . | 30.5 | . | . | . | .
C[C@@H]1CN([C@H](C)CO)C(=O)c2cc(NC(=O)Nc3ccc(C(F)(F)F)cc3)ccc2O[C@@H](C)CCCCO[C@H]1CN(C)C(=O)C1CCCCC1 | . | 0.0 | -44.6 | 121.7* | 102.1* | 116.7* | 15.8 | 47.0*
C[C@H](CO)N1C[C@H](C)[C@@H](CN(C)S(=O)(=O)c2ccc(Cl)cc2)OCCCC[C@H](C)Oc2ccc(NC(=O)c3ccccc3)cc2C1=O | . | -1.5 | -36.3 | 101.7 | . | . | . | .
Cc1cccc(S(=O)(=O)N2C[C@H]3[C@@H](c4ccccc42)[C@H](CO)N3CC2CCCC2)c1 | . | 1.8 | -41.3 | ? | 111.6* | 72.0 | 7.1 | ?
COc1ccc(S(=O)(=O)Nc2cccc3c2O[C@H](CN(C)Cc2ccc(C(=O)O)cc2)[C@H](C)CN([C@@H](C)CO)C3=O)cc1 | -0.2 | 0.5 | 23.2 | ? | 77.7 | -0.4 | -2.8 | 14.8
O=S(=O)(NCC[C@H]1CC[C@H](NS(=O)(=O)c2ccccc2Cl)[C@H](CO)O1)c1ccc(Cl)cc1 | -0.2 | 2.9 | -12.6 | -5.2 | . | . | . | .
CN(C)CC#Cc1ccc([C@@H]2[C@@H](CO)N3CCCCN(C(=O)Nc4ccccc4F)C[C@H]23)cc1 | . | 3.6 | -1.9 | -10.9 | . | . | . | .
SMILES | IDH1 R132H inh | GASC1 inh | Pf Dd2 growth | T cruzi growth-1 | T cruzi growth-2 | T cruzi growth-3 | 3T3 cytotox | 3T3 cytotox 2
O=C(NC[C@H]1[C@H](c2ccccc2)[C@H](CO)N1Cc1ccccn1)C1CCCC1 | . | 1.5 | -69.1 | 97.1* | 47.7 | -19.4 | 13.6 | -0.8
CN(C)CC(=O)N1CCCCN2[C@H](C1)[C@H](c1ccc(-c3cccnc3)cc1)[C@@H]2CO | . | -0.4 | -57.2 | 108.1* | 96.7* | 1.7 | 2.1 | -0.4
C[C@H](CO)N1C[C@H](C)[C@H](CN(C)Cc2ccc(C(F)(F)F)cc2)Oc2ccc(NC(=O)Nc3cccc4ccccc34)cc2C1=O | -2.2 | 8.1 | 8.0 | 49.5 | . | . | . | .
Cc1ccc(-c2ccc3c(c2)O[C@@H](CN(C)C(=O)Nc2ccc(F)cc2)[C@H](C)CN([C@H](C)CO)S3(=O)=O)cc1 | -1.1 | -0.2 | -61.8 | 63.6 | . | . | . | .
C[C@H](CO)N1C[C@H](C)[C@@H](CN(C)C(=O)C2CC2)Oc2cc(C#Cc3ccccc3)ccc2S1(=O)=O | 1.0 | 0.5 | -63.7 | 51.5 | . | . | . | .
O=C(Nc1ccc(F)cc1)N1CCCCN2[C@H](C1)[C@@H](c1ccc(C#CC3CC3)cc1)[C@@H]2CO | . | 0.0 | -10.9 | 98.8* | 101.2* | 103.5* | 25.2 | 105.4*
CCCC#Cc1ccc([C@H]2[C@@H](CO)N3CCCCN(C(=O)NC4CCCC4)C[C@H]23)cc1 | . | 0.2 | -78.7 | ? | 105.7* | 81.5 | 43.8* | 103.2*
O=C(NC[C@@H]1[C@@H](c2ccccc2)[C@@H](CO)N1C(=O)Cc1cccnc1)C1CC1 | . | 0.9 | -54.3 | 100.0* | -35.5 | -65.4 | -15.0 | -7.9
COCC(=O)N1CC[C@@H]2[C@H]1c1cc(-c3ccccc3)ccc1N(C)[C@H]2CO | . | 0.5 | -6.0 | 105.4* | 102.4* | 85.0 | -9.1 | 1.7
C[C@H]1CN([C@@H](C)CO)S(=O)(=O)c2ccc(C#Cc3ccccc3)cc2O[C@H]1CN(C)S(=O)(=O)c1ccccc1F | -0.4 | -3.8 | -63.8 | 123.1* | 105.7* | ? | 16.3 | -4.8
CCC(=O)N[C@H]1C=C[C@@H](CC(=O)NCc2ccccc2F)O[C@@H]1CO | 0.1 | -1.2 | 10.9 | 0.9 | . | . | . | .
